Experimental data published in ChEMBL document CHEMBL1148372 (J Med Chem, 2004).
Values belong to the compound of their own block, whether it stands above or below them. Calls of active or inactive are those of the source. The rule behind the calls is not given here.

Key:
[1] = target: D(2) dopamine receptor (Rattus norvegicus) (UniProt P61169); assay: In vitro efficacy tested on rat Dopamine receptor D2 were co-expressed with GRqo5 in HEK293 cells using FLIPR assay (Efficacy relative to 10 uM dopamine); format: cell-based
D(4) dopamine receptor [2] = target: T1, D(4) dopamine receptor (Rattus norvegicus, UniProt P30729); assay: In vitro effective concentration tested on HEK293 cells co-transfected with rat Dopamine receptor D4 using FLIPR assay; format: cell-based
T1 sequence (P30729 whole entry): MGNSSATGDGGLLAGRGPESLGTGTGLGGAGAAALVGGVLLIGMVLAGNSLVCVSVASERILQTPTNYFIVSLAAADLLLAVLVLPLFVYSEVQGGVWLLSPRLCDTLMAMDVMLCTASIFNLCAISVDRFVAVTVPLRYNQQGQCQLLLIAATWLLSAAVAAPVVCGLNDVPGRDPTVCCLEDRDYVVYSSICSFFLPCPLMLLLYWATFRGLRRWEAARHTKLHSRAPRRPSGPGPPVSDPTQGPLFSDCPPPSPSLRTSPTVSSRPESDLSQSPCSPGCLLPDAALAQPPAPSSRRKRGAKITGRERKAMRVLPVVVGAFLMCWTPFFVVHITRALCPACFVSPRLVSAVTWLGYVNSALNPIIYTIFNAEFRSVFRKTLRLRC

Rattus norvegicus [3] = assay: In vivo maximal penile erection in rats 60 min after subcutaneous administration; format: functional
Outline: (§1)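 Conscious male Wistar rats, adapted 60 min to a dim red-lit room, tested between 9:00 a.m. and 3:00 p.m. Dosed subcutaneously, then caged singly and observed directly for 60 min. Percent incidence is the share of animals with one or more erections; 8–30 animals per group. Maximally effective dose is the dose giving peak incidence, with significance versus control.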

Rattus norvegicus [4] = assay: In vivo maximal effective dose tested in rats for erection 60 min after subcutaneous administration; format: functional; outline: as §1
[5] = target: T2, D(4) dopamine receptor (Homo sapiens) (UniProt P21917); assay: In vitro efficacy tested on human Dopamine receptor D4.4 were co-expressed with GRqo5 in HEK293 cells using FLIPR assay (Efficacy relative to 10 uM dopamine); format: cell-based
T2 sequence (whole entry): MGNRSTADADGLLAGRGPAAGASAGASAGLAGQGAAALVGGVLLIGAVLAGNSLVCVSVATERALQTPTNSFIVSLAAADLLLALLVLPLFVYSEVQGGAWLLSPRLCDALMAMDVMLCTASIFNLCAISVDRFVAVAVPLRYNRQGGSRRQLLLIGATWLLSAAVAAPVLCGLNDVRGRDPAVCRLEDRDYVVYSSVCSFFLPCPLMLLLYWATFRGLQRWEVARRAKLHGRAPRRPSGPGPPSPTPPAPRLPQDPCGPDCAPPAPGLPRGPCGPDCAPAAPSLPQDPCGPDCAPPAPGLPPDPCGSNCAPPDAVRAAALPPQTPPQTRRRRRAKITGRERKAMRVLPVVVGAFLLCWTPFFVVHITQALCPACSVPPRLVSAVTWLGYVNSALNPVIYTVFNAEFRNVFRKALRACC
Outline: (§2)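 HEK293 cells coexpressing human D4.4 receptor and Gαqo5, plated at 20 000 cells/well and grown 2 days. Loaded 1 h at 23 °C with 4 µM Fluo-4 plus 0.04% Pluronic F-127 in DPBS, washed four times. Compound added, fluorescence read over 3 min.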

D(4) dopamine receptor [6] = target: T3, D(4) dopamine receptor (Homo sapiens, UniProt P21917); assay: In vitro EC50 tested on HEK293 cells co-transfected with human Dopamine receptor D4.4 using FLIPR assay; format: cell-based; outline: as §2
T3 sequence (P21917 whole entry): T2 sequence (whole entry)

[7] = target: T2, D(4) dopamine receptor (Homo sapiens); assay: In vitro efficacy tested on human D4.4 receptor were coexpressed with GRqo5 in HEK293 cells using FLIPR assay (Efficacy relative to 10 uM dopamine); format: cell-based; outline: as §2
D(4) dopamine receptor [8] = target: T3, D(4) dopamine receptor; assay: In vitro effective concentration tested on HEK293 cells co-transfected with human D4.4 receptor using FLIPR assay; format: cell-based
Outline: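 Human D4.4 receptor co-expressed with Gαqo5 in HEK293 cells, plated at 20 000 cells/well and grown 2 days. Loaded with 4 µM Fluo-4 and 0.04% Pluronic F-127 in DPBS with glucose and pyruvate for 1 h at 23 °C, then washed. Compound added and fluorescence read over 3 min on FLIPR. […] EC50 is the concentration giving half-maximal response.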

D(4) dopamine receptor [9] = target: T3, D(4) dopamine receptor; assay: In vitro binding affinity tested on HEK293 cells co-transfected with human D4.4 receptor using [3H]spiperone as a radioligand […]; format: cell-based
Outline: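 Competition binding to membranes from HEK-293 cells transfected with human D4.4, stored at −80 °C. Radioligand was 0.1 nM [3H]-spiperone, incubated 2 h in 50 mM Tris-HCl pH 7.4 with 5 mM KCl, 120 mM NaCl, 5 mM MgCl2 and 1 mM EDTA. Compounds were in buffer with 0.1% ascorbic acid. Samples were filtered through glass fibre and washed three times with cold Tris. Bound radioactivity was counted by scintillation to give Ki.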

D(4) dopamine receptor [10] = target: T3, D(4) dopamine receptor; assay: In vitro inhibitory concentration tested on human D4.4 receptor in HEK293 cells using FLIPR assay; format: cell-based

Sequence of D(2) dopamine receptor (Rattus norvegicus) (P61169 whole entry): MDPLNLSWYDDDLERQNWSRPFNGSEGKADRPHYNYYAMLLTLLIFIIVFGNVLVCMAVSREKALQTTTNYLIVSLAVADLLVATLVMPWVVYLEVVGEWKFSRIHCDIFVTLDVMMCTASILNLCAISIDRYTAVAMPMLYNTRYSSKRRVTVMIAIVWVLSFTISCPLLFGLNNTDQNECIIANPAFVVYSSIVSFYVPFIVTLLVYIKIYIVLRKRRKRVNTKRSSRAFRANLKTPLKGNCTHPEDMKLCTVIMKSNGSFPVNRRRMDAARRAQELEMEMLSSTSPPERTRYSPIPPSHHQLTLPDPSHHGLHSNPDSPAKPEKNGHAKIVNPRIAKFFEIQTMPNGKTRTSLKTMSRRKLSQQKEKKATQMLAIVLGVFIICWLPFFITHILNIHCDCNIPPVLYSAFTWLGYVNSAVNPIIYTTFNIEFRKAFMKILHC

SMILES: CN1CCc2cccc3c2[C@H]1Cc1ccc(O)c(O)c1-3 [APOMORPHINE]
Efficacy [1]: 103%
EC50 (D(4) dopamine receptor [2]): 5.5 nM
Activity (Rattus norvegicus [3]): 91%
Effective dose (Rattus norvegicus [4]): 0.1 µM/kg

SMILES: c1ccc(Cn2c(CN3CCN(c4ccccn4)CC3)nc3ccccc32)cc1
Efficacy [7]: inactive

SMILES: Oc1ccc(N2CCN(Cc3nc4ccccc4[nH]3)CC2)nn1
Efficacy [7]: inactive

SMILES: COc1ccc2[nH]c(CN3CCN(c4ccccn4)CC3)nc2c1
Efficacy [7]: inactive

SMILES: CCc1cnc(N2CCN(Cc3nc4ccccc4[nH]3)CC2)nc1
Efficacy [7]: inactive

SMILES: C[C@@H]1CN(c2ccccn2)CCN1Cc1nc2ccccc2[nH]1
Efficacy [5]: 34%
EC50 (D(4) dopamine receptor [6]): 64 nM

SMILES: Brc1cc(Br)c2[nH]c(CN3CCN(c4ccccn4)CC3)nc2c1
Activity (Rattus norvegicus [3]): 60%
Efficacy [5]: 37%
EC50 (D(4) dopamine receptor [6]): 416 nM
Effective dose (Rattus norvegicus [4]): 0.03 µM/kg

SMILES: c1ccc(N2CCN(CCc3nc4ccccc4[nH]3)CC2)nc1
Efficacy [5]: 62%
EC50 (D(4) dopamine receptor [6]): 23 nM

SMILES: C1=C(c2ccccc2)CCN(Cc2nc3ccccc3[nH]2)C1
Efficacy [5]: 48%
EC50 (D(4) dopamine receptor [8]): 228 nM

SMILES: Cc1ccc(N2CCN(Cc3nc4ccccc4[nH]3)CC2)cc1C
Ki (D(4) dopamine receptor [9]): 1.5 nM
IC50 (D(4) dopamine receptor [10]): 5 nM

SMILES: COc1ccccc1C1CCN(Cc2nc3ccccc3[nH]2)CC1
Efficacy [5]: 34%
EC50 (D(4) dopamine receptor [6]): 100 nM

SMILES: CS(=O)(=O)c1cccnc1N1CCN(Cc2nc3ccccc3[nH]2)CC1
Efficacy [5]: 27%
EC50 (D(4) dopamine receptor [6]): 136 nM

SMILES: O=C(N1CCCC1)n1c(CN2CCN(c3ccccn3)CC2)nc2ccccc21
Efficacy [7]: inactive

SMILES: Cn1c(CN2CCN(c3ccccn3)CC2)nc2ccccc21
Efficacy [7]: inactive

SMILES: Cc1ccc(C)c(N2CCN(Cc3nc4ccccc4[nH]3)CC2)c1
Ki (D(4) dopamine receptor [9]): 3.8 nM
IC50 (D(4) dopamine receptor [10]): 1 nM

SMILES: C1=C(c2ccccn2)CCN(Cc2nc3ccccc3[nH]2)C1
Activity (Rattus norvegicus [3]): 75%
Efficacy [5]: 63%
EC50 (D(4) dopamine receptor [8]): 11 nM
Effective dose (Rattus norvegicus [4]): 0.03 µM/kg

SMILES: CN(C)C(=O)n1c(CN2CCN(c3ccccn3)CC2)nc2ccccc21
Efficacy [7]: inactive

SMILES: c1cnnc(N2CCN(Cc3nc4ccccc4[nH]3)CC2)c1
Efficacy [7]: inactive

SMILES: Clc1ccc(N2CCN(Cc3nc4ccccc4[nH]3)CC2)nn1
Efficacy [7]: inactive

SMILES: CC(C)n1c(CN2CCN(c3ccccn3)CC2)nc2ccccc21
Efficacy [7]: inactive

SMILES: CCn1c(CN2CCN(c3ccccn3)CC2)nc2ccccc21
Efficacy [7]: inactive

SMILES: c1cnc(N2CCN(Cc3nc4ccccc4[nH]3)CC2)nc1
Activity (Rattus norvegicus [3]): 85%
Efficacy [5]: 49%
EC50 (D(4) dopamine receptor [6]): 44.8 nM
Effective dose (Rattus norvegicus [4]): 0.1 µM/kg

SMILES: Fc1ccc2[nH]c(CN3CCN(c4ccccn4)CC3)nc2c1
Activity (Rattus norvegicus [3]): 75%
Efficacy [5]: 57%
EC50 (D(4) dopamine receptor [6]): 8 nM
Effective dose (Rattus norvegicus [4]): 0.01 µM/kg

SMILES: FC(F)(F)c1ccnc(N2CCN(Cc3nc4ccccc4[nH]3)CC2)n1
Efficacy [7]: inactive

SMILES: c1ccc(C2CCN(Cc3nc4ccccc4[nH]3)CC2)nc1
Efficacy [5]: 51%
EC50 (D(4) dopamine receptor [6]): 14 nM

SMILES: NCCc1ccc(O)c(O)c1 [DOPAMINE]
Efficacy [1]: 100%
EC50 (D(4) dopamine receptor [2]): 2.4 nM

SMILES: C[C@H]1CN(c2ccccn2)CCN1Cc1nc2ccccc2[nH]1
Efficacy [5]: 43%
EC50 (D(4) dopamine receptor [6]): 52 nM

Second part, led by results:

Efficacy [5]: 42%
EC50 (D(4) dopamine receptor [6]): 86 nM
SMILES: CSc1ccccc1N1CCN(Cc2nc3ccccc3[nH]2)CC1

Efficacy [7]: inactive
SMILES: c1ccc(Cc2ccccc2N2CCN(Cc3nc4ccccc4[nH]3)CC2)nc1

Efficacy [5]: 50%
EC50 (D(4) dopamine receptor [6]): 13.9 nM
SMILES: N#Cc1cccnc1N1CCN(Cc2nc3ccccc3[nH]2)CC1

Efficacy [5]: 36%
EC50 (D(4) dopamine receptor [6]): 36.2 nM
SMILES: Cc1cccc(N2CCN(Cc3nc4ccccc4[nH]3)CC2)n1
Activity (Rattus norvegicus [3]): 62%
Effective dose (Rattus norvegicus [4]): 0.03 µM/kg

Efficacy [5]: 46%
EC50 (D(4) dopamine receptor [6]): 14.6 nM
SMILES: N#Cc1ccccc1N1CCN(Cc2nc3ccccc3[nH]2)CC1
Activity (Rattus norvegicus [3]): 65%
Effective dose (Rattus norvegicus [4]): 0.003 µM/kg

Efficacy [7]: inactive
SMILES: Cc1cccc(C)c1N1CCN(Cc2nc3ccccc3[nH]2)CC1

Efficacy [7]: inactive
SMILES: O=[N+]([O-])c1cccnc1N1CCN(Cc2nc3ccccc3[nH]2)CC1

Efficacy [5]: 40%
EC50 (D(4) dopamine receptor [6]): 3.9 nM
SMILES: O=[N+]([O-])c1ccccc1N1CCN(Cc2nc3ccccc3[nH]2)CC1

Efficacy [7]: inactive
SMILES: Oc1ccccc1N1CCN(Cc2nc3ccccc3[nH]2)CC1

Efficacy [7]: inactive
SMILES: CCc1ccccc1N1CCN(Cc2nc3ccccc3[nH]2)CC1

Efficacy [5]: 39%
EC50 (D(4) dopamine receptor [6]): 7.2 nM
SMILES: Clc1ccccc1N1CCN(Cc2nc3ccccc3[nH]2)CC1

Efficacy [5]: 42%
EC50 (D(4) dopamine receptor [6]): 14.7 nM
SMILES: Fc1ccccc1N1CCN(Cc2nc3ccccc3[nH]2)CC1
Activity (Rattus norvegicus [3]): 70%
Effective dose (Rattus norvegicus [4]): 0.01 µM/kg

Efficacy [5]: 31%
EC50 (D(4) dopamine receptor [6]): 25 nM
SMILES: CCOc1ccccc1N1CCN(Cc2nc3ccccc3[nH]2)CC1

Efficacy [5]: 48%
EC50 (D(4) dopamine receptor [6]): 12.4 nM
SMILES: COc1ccccc1N1CCN(Cc2nc3ccccc3[nH]2)CC1
Activity (Rattus norvegicus [3]): 60%
Effective dose (Rattus norvegicus [4]): 0.01 µM/kg

Efficacy [7]: inactive
SMILES: Clc1cccnc1N1CCN(Cc2nc3ccccc3[nH]2)CC1

Efficacy [5]: 27%
EC50 (D(4) dopamine receptor [6]): 24 nM
SMILES: Fc1cccnc1N1CCN(Cc2nc3ccccc3[nH]2)CC1
Activity (Rattus norvegicus [3]): 75%
Effective dose (Rattus norvegicus [4]): 0.01 µM/kg
